# Measurements reported in ChEMBL document CHEMBL2417519, “Structure-activity relationships for ketamine esters as short-acting anaesthetics” (Bioorg Med Chem, 2013).
# Tests used:
# Type in all cases: functional
# Rattus norvegicus [1] = experiment: Anesthetic effect in iv dosed Sprague-Dawley rat assessed as duration of recovery of righting reflex
# Method in brief: (§1)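 Adult female Sprague-Dawley rats (~350–450 g), restrained, tail marginal vein cannulated; drug at 10 mg/ml given by continuous iv infusion, initially 20 mg/kg/min until pedal withdrawal reflex score PWR = 1, then 6.7 mg/kg/min titrated up-and-down to keep dorsal recumbency and PWR = 1 to 10 min before cessation. Three rats per study, each its own ketamine control; randomised order, ≥1 h recovery between experiments.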
# Rattus norvegicus [2] = experiment: Anesthetic effect in iv dosed Sprague-Dawley rat assessed as dose required to cause loss of righting reflex; method in brief: as §1
# Rattus norvegicus [3] = experiment: Analgesic effect in iv dosed Sprague-Dawley rat assessed as dose required to cause pedal withdrawal reflex; method in brief: as §1
# Rattus norvegicus [4] = experiment: Analgesic effect in iv dosed Sprague-Dawley rat assessed as time required to cause pedal withdrawal reflex; method in brief: as §1
# Rattus norvegicus [5] = experiment: Anesthetic effect in iv dosed Sprague-Dawley rat assessed as duration of loss of righting reflex; method in brief: as §1
# Rattus norvegicus [6] = experiment: Anesthetic effect in iv dosed Sprague-Dawley rat assessed as time required to walk; method in brief: as §1
Structure (SMILES),Time (Rattus norvegicus [1]),Activity (Rattus norvegicus [2]),Activity (Rattus norvegicus [3]),Time (Rattus norvegicus [4]),Time (Rattus norvegicus [5]),Time (Rattus norvegicus [6])
CN(C)[C@]1(c2ccccc2Cl)CCCCC1=O.Cl,880 s,32 mg/kg,35 mg/kg,103 s,94 s,1215 s
Cl.O=C1CCCC[C@]1(NCCCO)c1ccccc1Cl,341 s,21 mg/kg,34 mg/kg,102 s,59 s,588 s
CC(=O)OCCCN[C@]1(c2ccccc2Cl)CCCCC1=O.Cl,–,26 mg/kg,34 mg/kg,–,81 s,–
CCOC(=O)CCN[C@]1(c2ccccc2Cl)CCCCC1=O.Cl,62 s,59 mg/kg,62 mg/kg,185 s,171 s,80 s
CC(C)OC(=O)CCN[C@]1(c2ccccc2Cl)CCCCC1=O.Cl,15 s,74 mg/kg,84 mg/kg,–,–,–
CC(C)OC(=O)CCN[C@@]1(c2ccccc2Cl)CCCCC1=O.Cl,0 s,71 mg/kg,82 mg/kg,190 s,170 s,900 s
CCCOC(=O)CCNC1(c2ccccc2Cl)CCCCC1=O.Cl (racemic),0 s,131 mg/kg,136 mg/kg,420 s,404 s,0 s
CCOC(=O)CCCNC1(c2ccccc2Cl)CCCCC1=O.Cl (racemic),95 s,24 mg/kg,44 mg/kg,–,70 s,170 s
CC(C)OC(=O)CCCNC1(c2ccccc2Cl)CCCCC1=O.Cl (racemic),37 s,42 mg/kg,66 mg/kg,–,–,110 s
CCCOC(=O)CCCNC1(c2ccccc2Cl)CCCCC1=O.Cl (racemic),10 s,137 mg/kg,209 mg/kg,558 s,329 s,65 s
CCOC(=O)CCCCNC1(c2ccccc2Cl)CCCCC1=O.Cl (racemic),–,34 mg/kg,57 mg/kg,–,97 s,112 s
CC(C)OC(=O)CCCCNC1(c2ccccc2Cl)CCCCC1=O.Cl (racemic),180 s,38 mg/kg,38 mg/kg,–,–,320 s
CCCOC(=O)CCCCNC1(c2ccccc2Cl)CCCCC1=O.Cl (racemic),45 s,82 mg/kg,83 mg/kg,277 s,271 s,90 s
CN(C)C1(c2ccccc2Cl)CCCCC1=O.Cl (racemic),1500 s,43 mg/kg,43 mg/kg,130 s,125 s,1740 s
CCOC(=O)CCN(C)C1(c2ccccc2Cl)CCCCC1=O (racemic),0 s,95 mg/kg,99 mg/kg,290 s,280 s,0 s
CCOC(=O)CCCN(C)C1(c2ccccc2Cl)CCCCC1=O.Cl (racemic),0 s,–,–,600 s,600 s,0 s
COC(=O)CCCCN(C)C1(c2ccccc2Cl)CCCCC1=O (racemic),0 s,–,–,–,420 s,–
CCOC(=O)CCNC1(c2ccccc2Cl)CCCCC1=O.Cl (racemic),–,48 mg/kg,55 mg/kg,–,–,–
CC(C)OC(=O)CCNC1(c2ccccc2Cl)CCCCC1=O.Cl (racemic),83 s,33 mg/kg,37 mg/kg,–,–,–
CNC1(c2ccccc2Cl)CCCCC1=O (racemic) [KETAMINE],480 s,17 mg/kg,21 mg/kg,60 s,51 s,900 s
